Shown are actives, neighbours in structure and some others; about 9.4% of the full set was active somewhere.
CSC inhib: cancer stem cell inhibition. 1.1% of 300,000 active. cancer stem cell-like cells viability, luminescence. inhibition, % at 7.5 µM; in the data active = inhibition above about 75%; inconclusive = no clear call, values can overlap the other calls; tested in HMLE shEcad cells
SKKanGAS inh: blocks kanamycin growth of S. pyogenes SKKanGAS strain. inhibition, % at 7.5 µM. BacTiter-Glo, 6 h. 1.3% of 300,000 active;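 active = mean replicate score, as percent of positive control median, at least 50; inconclusive = mean below 50 but one replicate at or above 50; inactive = mean and every replicate below 50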;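 note: strain carries kanamycin resistance gene driven by streptokinase promoter and grows in 40 µg/ml kanamycin; loss of luminescence reflects streptokinase promoter inhibition or plain growth inhibition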
T cruzi inh: blocks replication of Trypanosoma cruzi; T. cruzi beta-gal in NIH3T3, luminescence, 90 h; inhibition, % (no concentration beside the values); 1.4% of 300,000 active; AID 1885;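 active = mean inhibition across valid replicates above about 55%, limit read from the data; inconclusive = mean below that limit but half or more replicates reach it; inactive = mean below it, under half of replicates reach it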;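 note: signal also drops with host cell toxicity which is not excluded here; higher percent means less beta-gal luminescence so fewer parasites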
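System – NIH/3T3 host cells with β-galactosidase reporter T. cruzi · Doses – single 50 nL compound addition per well in DMSO · Reagent – 5000 T. cruzi trypomastigotes/well · Medium – Low-serum DMEM with 2% FBS · Timing – ≥90 h infection period, 3 h prior cell attachment · Evaluation – parasite load inhibition, % · Technique – GalScreen luminescence, 60 min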
Mdm2-MdmX inh: disrupts the human Mdm2-MdmX interaction. inhibition, % at 8 µM. 3% of 330,000 active. SaOS-2 split-luciferase Mdm2/MdmX complementation, luminescence;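 active = inhibition of at least 50% at 8 µM in the primary screen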
Target sequence (O15151 whole entry, looked up): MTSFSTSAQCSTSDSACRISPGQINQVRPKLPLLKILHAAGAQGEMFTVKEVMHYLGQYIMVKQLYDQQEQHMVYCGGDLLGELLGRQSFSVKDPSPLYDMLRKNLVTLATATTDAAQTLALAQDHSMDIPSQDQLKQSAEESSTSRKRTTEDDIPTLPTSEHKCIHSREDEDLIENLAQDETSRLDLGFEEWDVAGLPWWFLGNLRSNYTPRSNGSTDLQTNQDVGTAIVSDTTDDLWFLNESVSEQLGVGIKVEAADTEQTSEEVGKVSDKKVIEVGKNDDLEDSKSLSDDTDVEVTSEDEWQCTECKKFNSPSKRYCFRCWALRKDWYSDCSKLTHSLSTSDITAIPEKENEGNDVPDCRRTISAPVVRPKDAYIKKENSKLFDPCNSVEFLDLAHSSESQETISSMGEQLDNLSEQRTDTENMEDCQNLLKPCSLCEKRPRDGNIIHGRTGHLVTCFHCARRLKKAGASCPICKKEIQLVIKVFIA
Target sequence (Q00987 whole entry, looked up): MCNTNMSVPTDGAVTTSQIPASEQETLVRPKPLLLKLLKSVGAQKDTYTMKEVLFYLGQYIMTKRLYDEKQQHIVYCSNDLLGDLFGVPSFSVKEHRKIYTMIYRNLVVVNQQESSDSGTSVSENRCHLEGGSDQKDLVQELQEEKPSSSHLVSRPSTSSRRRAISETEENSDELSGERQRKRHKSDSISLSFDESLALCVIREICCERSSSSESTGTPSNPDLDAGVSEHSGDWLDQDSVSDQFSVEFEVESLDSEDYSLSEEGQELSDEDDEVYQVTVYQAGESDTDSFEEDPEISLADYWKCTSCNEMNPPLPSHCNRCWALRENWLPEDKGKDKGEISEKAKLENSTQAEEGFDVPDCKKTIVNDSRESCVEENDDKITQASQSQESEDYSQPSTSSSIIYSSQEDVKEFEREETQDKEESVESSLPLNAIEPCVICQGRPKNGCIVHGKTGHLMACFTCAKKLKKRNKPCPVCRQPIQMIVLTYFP
Beta apoptosis: blocks beta cell apoptosis; 0.8% of 300,000 active; protection from apoptosis, % (no concentration beside the values); INS-1E cytokine-induced death, ATP luminescence, 48 h; percent of positive-control rescue, neutral wells zero;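 active = Every replicate reaches about 75%, or at least half do and their mean reaches it too, limit read from the data; inconclusive = At least half of replicates reach the limit but their mean does not; inactive = Under half of replicates reach the limit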;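 note: higher means more ATP so stronger rescue from cytokine killing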
Lmaj promast: Leishmania major promastigote growth inhibition. AID 1063. inhibition, % at 10 µM. Leishmania major promastigotes, resazurin fluorescence viability. 9% of 200,000 active; in the data active = inhibition above about 50%;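 note: promastigotes grown with compound for 44 hours at 28 °C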
Mdm2-MdmX conf: confirmation of human Mdm2/MdmX interaction inhibitors. inhibition, % at 8 µM. AID 489028. Mdm2-MdmX binding, luminescent assay. 55% of 10,000 active. shares compounds with Mdm2-MdmX inh; in the data active = inhibition above about 40%
Full FLuc ctr: full-length luciferase inhibition in Mdm2/MdmX counter-screen | 77% of 6,200 active | shares compounds with Mdm2-MdmX inh | SaOS-2 full-length luciferase counterscreen, luminescence | inhibition, % at 8 µM;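 active = mean inhibition at 8 µM reaching about 37%, which flags the compound as non-specific, limit read from the data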;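 note: p53-null SaOS-2 cells with luciferase driven by a doxycycline-inducible promoter; compound on cells about two nights before reading with doxycycline added after day one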
Of the large screens only hits and unclear results are named; the others gave an inactive call (follow-up assays come after a bar, where shown).

C=C1C(=O)C=C[C@]2(C)C[C@@H]3OC(=O)[C@](C)(O)[C@H]3C[C@@H]12	CSC inhib inconclusive, Mdm2-MdmX inh 73.4 (no result: Beta apoptosis, Lmaj promast) | Mdm2-MdmX conf 47.4 | Full FLuc ctr inactive
COc1ccc(-c2cc(=O)n(-c3ccc([N+](=O)[O-])cc3)[nH]2)cc1	CSC inhib 126, Mdm2-MdmX inh 55 | Mdm2-MdmX conf inactive
COc1ccc(C(=O)NCC(=O)OCc2ccccc2F)cc1	none
Cc1cc(NC(=O)c2ccc(C#N)cc2)n(-c2ccccn2)n1	Mdm2-MdmX inh 63 | Mdm2-MdmX conf inactive
COc1ccc(S(=O)(=O)N(C)c2ccc(C(=O)NCc3ccco3)cc2)cc1	none (no result: Lmaj promast)
COc1ccc(C(=O)N/N=C/c2ccccc2OC(=O)c2ccccc2)cc1	Mdm2-MdmX inh 53.1, Beta apoptosis 102.5 (no result: CSC inhib, Lmaj promast) | Mdm2-MdmX conf 41.0 | Full FLuc ctr 111.5
Cc1cc(C(=O)c2ccc(C(C)(C)C)cc2)c(NC(=O)CCl)s1	Mdm2-MdmX inh 78, Lmaj promast 96 | Mdm2-MdmX conf inactive
S=C(NNc1ccc2ccccc2c1)NC1CCCCC1	Mdm2-MdmX inh 64 (no result: CSC inhib) | Mdm2-MdmX conf 55 | Full FLuc ctr inactive
Clc1ccc(N2CCN(c3ncnc4c3oc3ccccc34)CC2)cc1	Mdm2-MdmX inh 58 (no result: Lmaj promast) | Mdm2-MdmX conf inactive
Cc1ccc(C(=O)Nn2c(N)c(S(=O)(=O)c3ccc(C)cc3)c3nc4ccccc4nc32)cc1	none
COc1ccc(NC(=S)NC(NC(=O)c2cccc(Cl)c2)C(Cl)(Cl)Cl)c([N+](=O)[O-])c1 (centres undefined)	T cruzi inh 72.8, Mdm2-MdmX inh 86.9, Lmaj promast 93.8 (no result: CSC inhib, Beta apoptosis) | Mdm2-MdmX conf 72.3 | Full FLuc ctr 57.2
Cc1cc(C)n(-c2nc(NCCN(C)C)c3c4c(sc3n2)COC(C)(C)C4)n1	Mdm2-MdmX inh 65.3 (no result: Lmaj promast) | Mdm2-MdmX conf inactive | Full FLuc ctr 62.9
Nc1c(C(=O)N/N=C/c2ccc([N+](=O)[O-])cc2)sc2nnc(-c3ccccc3)c(-c3ccccc3)c12	none (no result: Lmaj promast)
COc1ccc(C[C@H]2CN3C(=NC[C@@H]3Cc3ccccc3)N2CCNC(=O)CCC2CCCCC2)cc1	CSC inhib 127.7, Mdm2-MdmX inh 88.3, Beta apoptosis 100.8, Lmaj promast 57.7 | Mdm2-MdmX conf inactive | Full FLuc ctr 53.7
CCOC(=O)c1ccc(NC(=S)N(CCCN2CCN(CC)CC2)Cc2cccs2)cc1	none
CCOC(=O)c1sc(NC(=O)c2cc(-c3ccccc3C)nc3ccccc23)c(C#N)c1C	CSC inhib 88.7, SKKanGAS inh 51.2, Mdm2-MdmX inh 97.1 | Mdm2-MdmX conf 92.2 | Full FLuc ctr inactive
CCc1ccc(C(=O)NNC(=O)c2ccc(OCC(=O)N3CCOCC3)c(OC)c2)cc1	none (no result: SKKanGAS inh, T cruzi inh, Lmaj promast)
Cc1cccc(-c2cc3nc(C)cc(NCCCN(C)C)n3n2)c1	Mdm2-MdmX inh 65 (no result: CSC inhib, Beta apoptosis) | Mdm2-MdmX conf inactive
N#C/C(=C\c1cccc(Br)c1)C(=O)N1CCCCC1	none (no result: Lmaj promast)
CCC1(CC)NC(=O)N(CC(=O)OCC(=O)Nc2sccc2C#N)C1=O	none
S=C(Nc1ccc(Cl)c(Cl)c1)NC1CCN(Cc2ccccc2)CC1	Mdm2-MdmX inh 97, Lmaj promast 95 (no result: CSC inhib) | Mdm2-MdmX conf 52 | Full FLuc ctr inactive
COc1cc(C(=O)NC(=S)Nc2cccc(-c3cc4ccccc4oc3=O)c2)cc(OC)c1OC	Mdm2-MdmX inh 53 | Mdm2-MdmX conf inactive
C=C(C)C(=O)OC1(C(F)(F)F)Oc2cc(C)ccc2NC1=O (centres undefined)	Mdm2-MdmX inh 100.3 | Mdm2-MdmX conf 61.1 | Full FLuc ctr inactive
O=C(Cn1nc(CNc2ccc(Cl)cc2)[n+]2c1CCCCC2)c1ccccc1	none
CCN(C[C@H]1N[C@@](C)(C(=O)OC)[C@H]2C(=O)N(Cc3ccccc3)C(=O)[C@@H]12)S(=O)(=O)c1ccccc1	none (no result: SKKanGAS inh, T cruzi inh, Lmaj promast)
Cc1occc1C(=O)N/N=C/c1c(O)ccc2ccccc12	SKKanGAS inh 94, Mdm2-MdmX inh 84, Beta apoptosis 76 (no result: Lmaj promast) | Mdm2-MdmX conf 83 | Full FLuc ctr inactive
Cc1cc(C)c(S(=O)(=O)Nc2ccccc2C(=O)OCC(=O)NCc2ccccc2)c(C)c1	none
O=C(C[C@H]1C[C@H](C(=O)N2CCOCC2)[C@@]2(CCC3CCCC3)c3[nH]c4cc(-c5ccco5)ccc4c3CCN2C1=O)NCC12CC3CC(CC(C3)C1)C2	Mdm2-MdmX inh 54 (no result: CSC inhib, SKKanGAS inh, T cruzi inh, Beta apoptosis, Lmaj promast) | Mdm2-MdmX conf inactive
Cc1ccc2c(c1)cc(C(=O)NCc1ccccc1)n2C	Mdm2-MdmX inh 84.9 (no result: Lmaj promast) | Mdm2-MdmX conf 55.5 | Full FLuc ctr 52.1
Cn1ncc(N=Cc2c(O)ccc3ccccc23)c1C(=O)Nc1cccc(Cl)c1	Mdm2-MdmX inh 61 | Mdm2-MdmX conf inactive
CC1=CC(=O)C(C(C)C)=C/C1=N\OC(=O)c1cccc2nc(C)oc12	Mdm2-MdmX inh 53.0, Lmaj promast 95.5 | Mdm2-MdmX conf inactive
CCC(C)(C)C(=O)O[C@H]1C[C@@H](C)C=C2C=C[C@H](C)[C@H](CC[C@@H]3C[C@@H](O)CC(=O)O3)[C@H]21	Mdm2-MdmX inh 55 (no result: Lmaj promast) | Mdm2-MdmX conf inactive
CCC(=O)Nc1nnc(SCC(=O)c2ccc3c(c2)Cc2ccccc2-3)s1	Mdm2-MdmX inh 54.8 (no result: Beta apoptosis) | Mdm2-MdmX conf inactive
Cc1nnc(SCC(=O)NCc2ccc3c(c2)OCO3)s1	none
Nc1nc(-c2ccccc2)c(C(=O)Nc2ccccc2)s1	none
CCOC(=O)c1c(NC(=O)c2cc(-c3cccc(O)c3)on2)sc(C(C)=O)c1C	Mdm2-MdmX inh 74.6 (no result: Beta apoptosis) | Mdm2-MdmX conf inactive
CCOC(=O)CS(=O)(=O)c1nc(-c2ccccc2)cc(C(F)(F)F)n1	CSC inhib 98.9, Mdm2-MdmX inh 100.6, Beta apoptosis 95.8 | Mdm2-MdmX conf 97.7 | Full FLuc ctr inactive
CNCC[C@@H](Oc1ccc(C(F)(F)F)cc1)c1ccccc1	Mdm2-MdmX inh 50.4 (no result: SKKanGAS inh, T cruzi inh, Lmaj promast) | Mdm2-MdmX conf inactive
CC(C)(C)Nc1nc(N2CCCC2)nc(N2CCCC2)n1	Mdm2-MdmX inh 55, Lmaj promast 98 | Mdm2-MdmX conf inactive
COc1ccc(N2CCN(S(=O)(=O)CCNC(=O)c3ccc(Br)o3)CC2)cc1	none (no result: Lmaj promast)
O=C(Nc1ccc(Cl)cc1)Nc1nc(-c2sccc2Br)cs1	Mdm2-MdmX inh 88.4 | Mdm2-MdmX conf 77.3 | Full FLuc ctr 39.4
O=C(Nc1ccc(N2CCN(C(=O)c3cccs3)CC2)cc1)c1cccc(F)c1	none (no result: Lmaj promast)
CC(=N)c1c(O)c2ccccc2oc1=O	T cruzi inh inconclusive (no result: Lmaj promast)
COc1ccc(OC)c(CCNC(=O)CCn2nc(C)c3c(C)n(-c4ccccc4)nc3c2=O)c1	none (no result: Lmaj promast)
C=C(C)[C@@H]1CC=C(CN2CCN(Cc3ccccc3)CC2)CC1	none (no result: Lmaj promast)
Cc1cc(C(=O)O)ccc1-n1c(C)cc(/C=C2\SC(=O)NC2=O)c1C	none (no result: Lmaj promast)
O=C(c1ccc(Cl)cc1Cl)c1ncc(C(F)(F)F)cc1Cl	none
